Experimental data: ChEMBL document CHEMBL4428067, “Drug Discovery against Psoriasis: Identification of a New Potent FMS-like Tyrosine Kinase 3 (FLT3) Inhibitor, 1-(4-((1H-Pyrazolo[3,4-d]pyrimidin-4-yl)oxy)-3-fluorophenyl)-3-(5-(tert-butyl)isoxazol-3-yl)urea, That Showed Potent Activity in a Psoriatic Animal Model” (J Med Chem, 2016)
The source made the active and inactive calls. The calls are words filed in the database; no cut-off is given here.

Assays:
[1] = target: T1, Receptor-type tyrosine-protein kinase FLT3 (Mus musculus) (UniProt Q00342); test: (§1) Inhibition of FLT3 in Balb/c mouse BMDCs assessed as suppression of FLT3L-induced pDC formation measured as lower right quadrant cells level treated on day 9 post 9 days of FLT3L-stimulation measured after 24 hrs by CD11c PerCP and CD45R/B220 FITC staining based flow cytometric analysis (reference value: 2.8%); set-up: scale not given: the % may be the effect or the level left
T1 sequence (whole entry): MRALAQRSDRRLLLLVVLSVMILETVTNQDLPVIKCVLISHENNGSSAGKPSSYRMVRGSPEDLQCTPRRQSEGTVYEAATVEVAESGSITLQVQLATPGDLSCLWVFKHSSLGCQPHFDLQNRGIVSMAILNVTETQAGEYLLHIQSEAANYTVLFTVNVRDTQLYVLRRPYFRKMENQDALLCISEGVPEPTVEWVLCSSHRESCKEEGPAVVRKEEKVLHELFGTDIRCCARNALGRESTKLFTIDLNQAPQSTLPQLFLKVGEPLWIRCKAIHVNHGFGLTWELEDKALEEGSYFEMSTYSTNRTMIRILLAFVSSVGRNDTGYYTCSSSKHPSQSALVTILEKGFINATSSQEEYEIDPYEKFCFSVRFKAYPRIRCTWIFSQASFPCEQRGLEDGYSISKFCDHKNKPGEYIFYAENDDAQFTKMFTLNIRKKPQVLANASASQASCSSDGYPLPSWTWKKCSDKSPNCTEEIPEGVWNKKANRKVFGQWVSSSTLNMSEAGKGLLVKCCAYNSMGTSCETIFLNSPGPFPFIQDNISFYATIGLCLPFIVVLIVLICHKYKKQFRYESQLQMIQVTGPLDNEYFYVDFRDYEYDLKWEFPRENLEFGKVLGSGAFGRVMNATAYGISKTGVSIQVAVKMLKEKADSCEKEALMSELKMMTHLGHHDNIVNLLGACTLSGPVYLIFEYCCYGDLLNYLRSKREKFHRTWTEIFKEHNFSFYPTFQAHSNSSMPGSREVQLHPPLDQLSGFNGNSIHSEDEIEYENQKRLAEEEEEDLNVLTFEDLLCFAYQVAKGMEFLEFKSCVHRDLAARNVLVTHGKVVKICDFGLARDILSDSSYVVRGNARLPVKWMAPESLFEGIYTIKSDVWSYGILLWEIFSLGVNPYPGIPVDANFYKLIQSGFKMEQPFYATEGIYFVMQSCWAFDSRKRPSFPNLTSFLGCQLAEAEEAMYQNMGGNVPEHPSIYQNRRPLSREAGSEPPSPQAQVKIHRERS
Summary of the method: (§2)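 BALB/c bone marrow cells were cultured at 1×10^6/ml with FLT3L in supplemented RPMI-1640 for 9 days. Compound in DMSO or 0.1% DMSO was added on day 9 for 24 h. Cells were stained for 30 min with CD11c PerCP plus B220 FITC (pDC: CD11c+ B220+) or MHC II FITC (mDC: CD11c+ MHC II+), then analysed by flow cytometry. Three independent experiments.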

[2] = target: T1, Receptor-type tyrosine-protein kinase FLT3 (Mus musculus); test: as §1, with “upper left” for “lower right”, “45.8%)” for “2.8%)”; set-up: scale not given: the % may be the effect or the level left; summary of the method: as §2
[3] = target: T1, Receptor-type tyrosine-protein kinase FLT3 (Mus musculus); test: as §1, with “mDC” for “pDC”, “upper left” for “lower right”, “I-A/I-E (MHC class II)” for “CD45R/B220”, “31.8%)” for “2.8%)”; set-up: scale not given: the % may be the effect or the level left; summary of the method: as §2
[4] = target: T1, Receptor-type tyrosine-protein kinase FLT3 (Mus musculus); test: Inhibition of FLT3 in mouse BMDCs assessed as suppression of STAT3 phosphorylation at 10 and 100 nM treated on day 9 post 9 days of FLT3L-stimulation measured after 1 hr by Western blot analysis
Summary of the method: (§3)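 Bone marrow cells were cultured 9 days with FLT3L in supplemented RPMI-1640, then exposed to compound or 0.1% DMSO for 1 h on day 9. Whole cells were lysed and immunoblotted with rabbit antibodies to STAT3, STAT5, pSTAT3 and pSTAT5. Three independent experiments.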

[5] = target: T1, Receptor-type tyrosine-protein kinase FLT3 (Mus musculus); test: Inhibition of FLT3 in mouse BMDCs assessed as suppression of STAT5 phosphorylation at 10 and 100 nM treated on day 9 post 9 days of FLT3L-stimulation measured after 1 hr by Western blot analysis; summary of the method: as §3
Mus musculus [6] = organism: Mus musculus; test: Antipsoriatic activity in K14-VEGF transgenic mouse model of psoriasis assessed as improvement of psoriatic symptoms at 0.05% applied tropically over lesion for continuous 21 days by macroscopic analysis relative to vehicle control; format: functional, organism-based
Summary of the method: (§4)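 Homozygous K14-VEGF mice, 3–4 months old, with moderate to serious psoriasis. Lesions smeared with cream with or without 0.05% compound for 3 weeks, then observed untreated for another 15 days. Head and neck photographed on days 0, 21 and 36 for macroscopic assessment.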

Mus musculus [7] = organism: Mus musculus; test: Antipsoriatic activity in K14-VEGF transgenic mouse model of psoriasis assessed as recurrence of psoriatic symptoms at 0.05% applied tropically over lesion for continuous 21 days measured after 15 days of last dosage by macroscopic analysis relative to vehicle control; format: functional, organism-based; summary of the method: as §4
Mus musculus [8] = organism: Mus musculus; test: Antipsoriatic activity in K14-VEGF transgenic mouse model of psoriasis assessed alleviation in lack of granular layer at 0.05% applied tropically over lesion for continuous 29 days by H and E staining method relative to vehicle control; format: functional, organism-based
Summary of the method: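 Homozygous K14-VEGF mice, 3–4 months old, with moderate to serious psoriasis; n=3 per group. Cream with 0.05% compound or vehicle cream smeared on lesions. Head and neck tissue sections taken after 29 days of treatment and HE-stained. Baker pathological score from 5 random fields, given as mean and SD. Epidermal thickness from 8 random fields, given as mean ± SEM.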

Mus musculus [9] = organism: Mus musculus; test: Antipsoriatic activity in K14-VEGF transgenic mouse model of psoriasis assessed as lower left quadrant DC cells expressing FLT3 and CD11c in psoriatic plaque lesion at 0.05% applied tropically over lesion for continuous 29 days by flow cytometric analysis (reference value: 72.7%); format: functional
Mus musculus [10] = organism: Mus musculus; test: Antipsoriatic activity in K14-VEGF transgenic mouse model of psoriasis assessed as upper left quadrant DC cells expressing FLT3 and CD11c in psoriatic plaque lesion at 0.05% applied tropically over lesion for continuous 29 days by flow cytometric analysis (reference value: 8.83%); format: functional
Mus musculus [11] = organism: Mus musculus; test: Antipsoriatic activity in K14-VEGF transgenic mouse model of psoriasis assessed as lower right quadrant FLT3+/CD11c+/B220+ pDC cells in psoriatic plaque lesion at 0.05% applied tropically over lesion for continuous 29 days by flow cytometric analysis (reference value: 0.52%); format: functional
Mus musculus [12] = organism: Mus musculus; test: Antipsoriatic activity in K14-VEGF transgenic mouse model of psoriasis assessed as decrease in CD54 expression in psoriatic lesion at 0.05% applied tropically over lesion for continuous 29 days by immunohistochemical analysis relative to vehicle control; format: functional; set-up: scale not given: the % may be the effect or the level left
Summary of the method: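 K14-VEGF mice were treated topically with 0.05% cream or vehicle for 29 days, n=3 per group. Ear skin was paraffin-embedded, cut into 4-µm sections and immunostained. Staining was quantified in 5 random fields, reported as mean ± SD.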

Mus musculus [13] = organism: Mus musculus; test: Antipsoriatic activity in K14-VEGF transgenic mouse model of psoriasis assessed as lower left quadrant FLT3+/CD11c+/MHC-II+ mDC cells in psoriatic plaque lesion at 0.05% applied tropically over lesion for continuous 29 days by flow cytometric analysis (reference value: 0%)

CC(C)(C)c1cc(NC(=O)Nc2ccc(Oc3ncnc4[nH]ncc34)c(F)c2)no1
Activity [1]: 4.63% | Activity [2]: 40.3% | Activity [3]: 23.5% | inhibition [4]: Active | inhibition [5]: Active | Activity (Mus musculus [6]): Active | Activity (Mus musculus [7]): inactive | Activity (Mus musculus [8]): Active | Activity (Mus musculus [9]): 89.5% | Activity (Mus musculus [10]): 5.18% | Activity (Mus musculus [11]): 0% | Activity (Mus musculus [12]): 87% | Activity (Mus musculus [13]): 0%
